In brackets after ≈: the same amount, converted by molar mass.
Columns and labels:
Format in all cases: functional
Conditions in all cases: read-out: ED50 (the source's name)
HL-60 = assay: Cytotoxicity against human HL60 cells
How it was run: (§1)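 Cell lines obtained from the American Type Culture Collection; the assay protocol itself is given only by reference to earlier work.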

P388 = assay: Cytotoxicity against mouse P388 cells
How it was run: (§2)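 KB and P-388 cells supplied by an academic laboratory (University of Illinois at Chicago); the assay protocol itself is given only by reference to earlier work.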

A549 = assay: Cytotoxicity against human A549 cells; how it was run: as §1
KB = assay: Cytotoxicity against human KB cells; how it was run: as §2
HT-29 = assay: Cytotoxicity against human HT-29 cells; how it was run: as §1

SMILES | EC50 (HL-60) [mg/L] | EC50 (P388) [mg/L] | EC50 (A549) [mg/L] | EC50 (KB) [mg/L] | EC50 (HT-29) [mg/L]
COc1ccc([C@@]23Oc4cc(OC)cc(OC)c4[C@]2(O)[C@H](O)[C@H](C(=O)O)[C@H]3c2ccccc2)cc1 [ROCAGLOIC ACID] | 0.00084 (≈ 0.00176 µM) | 0.0012 (≈ 0.00251 µM) | 0.00074 (≈ 0.00155 µM) | 0.0023 (≈ 0.00481 µM) | 0.00084 (≈ 0.00176 µM)
C/C=C(\C)C(=O)N[C@@H]1CCCN1C(=O)[C@@H]1[C@@H](c2ccccc2)[C@]2(c3ccc(OC)cc3)Oc3cc(OC)cc(OC)c3[C@@]1(O)[C@@H]2O [ELLIPTIFOLINE] | > 50 | 3.41 (≈ 5.42 µM) | 18.9 (≈ 30.1 µM) | > 50 | > 50
C/C=C(\C)C(=O)NC(CCCO)NC(=O)/C=C/c1ccccc1 (stereo not given) | 32.1 (≈ 101 µM) | 3.62 (≈ 11.4 µM) | > 50 | > 50 | > 50
